Measured values published in ChEMBL document CHEMBL1131417, “Characterization of novel N,N'-disubstituted piperazines as sigma receptor ligands” (J Med Chem, 1998).

target: Sigma 2 receptor; assay: Binding affinity was tested against sigma-2 receptor site in presence of dextrallorphan in rat liver membranes.; type: cell membranes, Membrane
How it was run: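 Rat liver membranes (160 μg protein) incubated with 5 nM [3H]DTG plus 1 μM dextrallorphan to mask σ-1 sites, in Tris-HCl pH 8.0, 120 min at 25 °C. Twelve competitor concentrations spanning 0.05–10 000 nM or 0.5–100 000 nM. IC50 from iterative curve fit, converted to apparent Ki by Cheng–Prusoff. Mean ± SEM of 2–3 experiments, each in duplicate.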

How did the Ki turn out when `NCCCCN1CCN(CCCc2ccccc2)CC1` was run?
The Ki was 999 nM.

How did the Ki turn out when `COc1ccccc1CCN1CCN(CCc2ccccc2OC)CC1` was run?
Its Ki is 17 nM.

For `COc1ccc(CCN2CCN(C(=O)Cc3ccc(OC)cc3)CC2)cc1`, which Ki is on record?
The Ki was 744 nM.

How did the Ki turn out when `O=C(Cc1ccccc1[N+](=O)[O-])N1CCN(CCCc2ccccc2)CC1` was run?
The Ki was 76 nM.

How did the Ki turn out when `COc1ccc(CCN2CCN(CCCc3ccccc3)CC2)cc1` was run?
Its Ki is 29 nM.

`O=[N+]([O-])c1cccc(CCN2CCN(CCCc3ccccc3)CC2)c1` was tested. Which Ki did it give?
Its Ki is 9.4 nM.

`COc1ccc(CCN2CCN(CCc3ccc(OC)cc3)CC2)cc1` was tested. Which Ki did it give?
Its Ki is 99 nM.

How did the Ki turn out when `COc1cccc(CCN2CCN(CCc3cccc(OC)c3)CC2)c1` was run?
Its Ki is 29 nM.

Which Ki does the source give for `COc1ccccc1CC(=O)N1CCN(CCCc2ccccc2)CC1` here?
The Ki was 294 nM.

Which Ki does the source give for `Nc1ccc(CCN2CCN(CCCc3ccccc3)CC2)cc1` here?
Its Ki is 14 nM.

`Nc1cccc(CCN2CCN(CCCc3ccccc3)CC2)c1` was tested. Which Ki did it give?
Its Ki is 37 nM.

How did the Ki turn out when `CC(C)(C)OC(=O)NCCC(=O)N1CCN(CCCc2ccccc2)CC1` was run?
The Ki was 4560 nM.

`Nc1ccccc1CCN1CCN(CCCc2ccccc2)CC1` was tested. Which Ki did it give?
The Ki was 18 nM.

For `O=C(Cc1ccc(Cl)c(Cl)c1)N1CCN(CCCc2ccccc2)CC1`, which Ki is on record?
The Ki was 78 nM.

With `O=C(Cc1ccc([N+](=O)[O-])cc1)N1CCN(CCCc2ccccc2)CC1` as the compound, how does the Ki read?
The Ki was 167 nM.

`COc1ccccc1CCN1CCN(CCCc2ccccc2)CC1` was tested. Which Ki did it give?
Its Ki is 7.5 nM.

Which Ki does the source give for `COc1ccccc1CCN1CCN(C(=O)Cc2ccccc2OC)CC1` here?
The Ki was over 10 nM.

How did the Ki turn out when `O=[N+]([O-])c1ccc(CCN2CCN(CCCc3ccccc3)CC2)cc1` was run?
Its Ki is 25 nM.

How did the Ki turn out when `NCCN1CCN(CCCc2ccccc2)CC1` was run?
Its Ki is 188 nM.

For `NCCCC(=O)N1CCN(CCCc2ccccc2)CC1`, which Ki is on record?
Its Ki is 3840 nM.

How did the Ki turn out when `O=C(Cc1cccc([N+](=O)[O-])c1)N1CCN(CCCc2ccccc2)CC1` was run?
Its Ki is 65 nM.

For `CC(C)(C)OC(=O)NCCCC(=O)N1CCN(CCCc2ccccc2)CC1`, which Ki is on record?
The Ki was 126 nM.

With `Clc1ccc(CCN2CCN(CCCc3ccccc3)CC2)cc1Cl` as the compound, how does the Ki read?
Its Ki is 39 nM.

For `O=[N+]([O-])c1ccccc1CCN1CCN(CCCc2ccccc2)CC1`, which Ki is on record?
The Ki was 4.9 nM.

`NCCC(=O)N1CCN(CCCc2ccccc2)CC1` was tested. Which Ki did it give?
The Ki was 1780 nM.

Which Ki does the source give for `COc1cccc(CCN2CCN(CCCc3ccccc3)CC2)c1` here?
Its Ki is 10 nM.

`COc1cccc(CC(=O)N2CCN(CCCc3ccccc3)CC2)c1` was tested. Which Ki did it give?
Its Ki is 206 nM.

For `COc1ccc(CC(=O)N2CCN(CCCc3ccccc3)CC2)cc1`, which Ki is on record?
The Ki was 464 nM.

Which Ki does the source give for `NCCCN1CCN(CCCc2ccccc2)CC1` here?
Its Ki is 2000 nM.

`NCC(=O)N1CCN(CCCc2ccccc2)CC1` was tested. Which Ki did it give?
The Ki was 303 nM.

tested on: Sigma 2 receptor; assay: Binding affinity was tested against sigma-2 receptor in presence of dextrallorphan in rat liver membranes; NA =data not available; type: cell membranes, Membrane; call rule not given here
How it was run: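 Rat liver membranes (160 μg protein) were incubated with 5 nM [3H]DTG plus 1 μM dextrallorphan to mask σ-1 sites, in Tris-HCl pH 8.0, for 120 min at 25 °C. Twelve competitor concentrations spanned 0.05–10 000 nM or 0.5–100 000 nM. IC50 from curve fitting was converted to Ki by Cheng-Prusoff. Values are the mean ± SEM of 2–3 experiments, each run in duplicate.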

For `COc1cccc(CCN2CCN(C(=O)Cc3cccc(OC)c3)CC2)c1`, which Ki is on record?
The Ki was “Not Active”.
